Assay outcomes: PubChem BioAssay, The Scripps Research Institute Molecular Screening Center
Hits are enriched below; roughly 2.7% of the tested compounds scored in any of these assays.
TCR CD3 inh – inhibitors of human TCR-CD3 interaction, primary screen, biochemical, fluorescence, TAMRA-labeled TCR probe. T-cell receptor (TCR). inhibition, % at 9.4 µM. 360,000 compounds, 0.37% hits. AID 651800, 2012;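 also: recombinant mutant TCR 2C K166C tagged with TAMRA read by polarization; 0% = receptor in buffer alone and 100% = receptor with positive control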
SIAE inh – human SIAE inhibitors, primary screen, biochemical, fluorescence polarization, FP-Rh probe, 1536-well HTS; AID 1053197, 2014; SIAE FP-Rh probe binding; 370,000 compounds, 0.69% hits; inhibition, % at 9.66 µM; Sialate O-acetylesterase (Homo sapiens), Q9HAT2;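 active = inhibition above a cutoff: mean of compounds within the control limits plus 3 SD of those, cut at about 17% in these data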;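 also: 0% = plate median of compound wells and 100% = probe without SIAE protein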
ABHD4 inh – ABHD4 inhibitors, primary screen, biochemical, fluorescence polarization, mouse; (Lyso)-N-acylphosphatidylethanolamine lipase (Mus musculus), Q8VD66; purified mABHD4, FP-Rh probe fluorescence polarization; 370,000 compounds, 0.54% hits; AID 720543, 2013; inhibition, % at 8.92 µM;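 active = inhibition exceeding the mean over every tested compound plus 3 SD, cut at about 30% in these data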;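 also: 0% = plate median of compound wells and 100% = S159A mutant with DMSO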
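Assay system: wild-type mouse ABHD4 protein; compound: single nominal dose of 8.92 µM, 0.89% DMSO final; schedule: 45 min + 60 min at 25 °C; measured by: FP readout, ex 525 nm / em 598 nm; evaluation: % inhibition of FP-Rh probe binding versus controls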
PRMT1 inh – PRMT1 methyltransferase inhibitors, primary screen, biochemical, fluorescence polarization | AID 652257, 2013 | 370,000 compounds, 1.3% hits | inhibition, % at 2.79 µM | recombinant PRMT1, activity-based probe fluorescence polarization | Protein arginine N-methyltransferase 1 (Homo sapiens), Q99873;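 active = inhibition above about 21% made by adding two undisclosed values, limit read from the data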
HTRA1 inhibitor – HTRA1 serine protease inhibitors, primary screen, biochemical, fluorescence polarization, HTS | AID 504803, 2011 | 340,000 compounds, 0.5% hits | Q92743 | inhibition, % at 5.96 µM | recombinant HTRA1, FP-rhodamine activity-based probe; in the data active = inhibition above about 36%;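 also: 0% = enzyme with DMSO and 100% = wells lacking enzyme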
Target sequence (Q92743 whole entry, looked up): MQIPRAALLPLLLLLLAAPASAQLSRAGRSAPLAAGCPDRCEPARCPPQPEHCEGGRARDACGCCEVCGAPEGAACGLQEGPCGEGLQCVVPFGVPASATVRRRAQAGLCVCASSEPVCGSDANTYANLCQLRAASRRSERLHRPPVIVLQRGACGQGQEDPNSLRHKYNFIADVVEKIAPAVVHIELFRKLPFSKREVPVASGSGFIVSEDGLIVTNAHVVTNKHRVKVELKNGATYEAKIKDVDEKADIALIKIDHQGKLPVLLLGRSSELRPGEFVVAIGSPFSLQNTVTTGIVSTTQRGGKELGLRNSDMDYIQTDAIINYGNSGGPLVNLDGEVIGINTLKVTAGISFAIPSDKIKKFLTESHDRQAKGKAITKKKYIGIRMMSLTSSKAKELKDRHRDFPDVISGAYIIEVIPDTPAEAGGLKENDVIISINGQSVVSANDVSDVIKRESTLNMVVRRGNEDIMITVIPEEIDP
HTRA1 inh conf – HTRA1 protease inhibitors, retest, confirmation, biochemical, fluorescence polarization; shares compounds with HTRA1 inhibitor; recombinant HTRA1, FP-rhodamine activity-based probe; inhibition, % at 5.96 µM; 1,600 compounds, 66% hits; AID 540248, 2011;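 active = mean inhibition over three repeats above a set limit taken from the earlier primary screen, cut at about 37% in these data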;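 also: 0% = HTRA1 with DMSO and 100% = wells lacking HTRA1; inhibitors block probe binding so polarization drops and inhibition rises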
BSA probe FL – compounds interfering with TAMRA-BSA probe, counter-screen for TCR-CD3 interaction inhibitor project, biochemical, fluorescence, TAMRA-labeled BSA. AID 652035, 2013. shares compounds with TCR CD3 inh. 1,200 compounds, 10% hits. TAMRA-labeled BSA probe fluorescence counterscreen. inhibition, % at 9.4 µM; in the data active = inhibition above about 23%;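 also: 0% = buffer low control and 100% = reference high control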
TCR-CD3 conf – TCR-CD3 interaction inhibitors, retest, confirmation, biochemical, fluorescence, TAMRA-labeled TCR probe. inhibition, % at 9.4 µM. 1,200 compounds, 48% hits. shares compounds with TCR CD3 inh. AID 652036, 2013. TAMRA-labeled TCR probe fluorescence binding assay
PRMT1 confirm – PRMT1 methyltransferase inhibitors, confirmation, biochemical, fluorescence polarization, triplicate; shares compounds with PRMT1 inh; recombinant His-PRMT1, activity-based probe fluorescence polarization; inhibition, % at 2.79 µM; 3,300 compounds, 42% hits;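 active = mean inhibition across replicates above the hit cutoff derived for the earlier primary screen, cut at about 22% in these data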
ABHD4 confirm – ABHD4 inhibitors, retest, confirmation, biochemical, fluorescence polarization, mouse. shares compounds with ABHD4 inh. AID 720658, 2013. purified mABHD4, FP-Rh probe fluorescence polarization. inhibition, % at 8.92 µM. 1,800 compounds, 55% hits;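 active = mean inhibition across replicates above the hit cutoff set in the primary screen, cut at about 30% in these data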;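 also: 0% = wild-type ABHD4 with DMSO and 100% = catalytically dead S159A mutant with DMSO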
SIAE confirm – human SIAE inhibitors, retest, confirmation, biochemical, fluorescence polarization, FP-Rh probe, triplicate; 2,300 compounds, 13% hits; SIAE FP-Rh activity-based probe; inhibition, % at 9.66 µM; shares compounds with SIAE inh;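 active = mean inhibition of the replicates above the hit cutoff set in the primary screen, cut at about 17% in these data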;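 also: 0% = SIAE with DMSO and probe and 100% = probe without SIAE; inhibitors lower polarization as more probe stays unbound to SIAE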
* marks the source's active call; other numbers are inactive results; . = no result shown. Rule as the data show it, unless noted: active = inhibition above about 19%; inactive = the rest.

SMILES	TCR CD3 inh	SIAE inh	ABHD4 inh	PRMT1 inh	HTRA1 inhibitor	BSA probe FL	TCR-CD3 conf	others
CCNc1ccccc(C(=O)/C=C/c2ccc3c(c2)OCO3)c1=O	7	16	41*	26*	36*	.	.	HTRA1 inh conf=19;ABHD4 confirm=22
CCCC1CCC2(CC1)CCC2OC(=S)NCc1cccc(F)c1 (centres undefined)	.	-5	-21	0	.	.	.
CCOC(=O)NC1(NC(C)C)Oc2ccccc2O1	3	6	15	11	11	.	.
O=C(N/N=C/c1c[nH]c2ccccc12)c1cccc(O)c1	-13	4	-1	2	2	.	.
Oc1cc2ccccc2cc1-c1n[nH]c(=S)o1	2	-4	23	26*	48*	.	.	HTRA1 inh conf=49*;PRMT1 confirm=36*
CN(C)c1ccc2nc3ccc(=O)cc-3sc2c1	145*	82*	113*	60*	58*	123*	103*	HTRA1 inh conf=79*;PRMT1 confirm=35*;ABHD4 confirm=56*;SIAE confirm=68*
Oc1ccc(/C=N/Nc2ncnc3c2ncn3Cc2ccccc2)cc1O	53*	2	29	0	49*	-4	46*	HTRA1 inh conf=50*
CC1=C(C(=O)O)N2C(=O)C(NC(=O)c3nn(C)cc3Cl)C2SC1 (centres undefined)	1	-6	0	6	-3	.	.
Cc1ccc(S(=O)(=O)Nc2nc3ccccc3nc2NCc2ccco2)cc1	67*	23*	55*	33*	43*	-2	3	HTRA1 inh conf=-6;PRMT1 confirm=9;ABHD4 confirm=-5;SIAE confirm=2
CCCCCCCCCCCCCCC(O)C[N+](C)(CCO)CCO (centres undefined)	0	-7	45*	-2	54*	.	.	HTRA1 inh conf=55*;ABHD4 confirm=48*
CCCC[C@H]1C2CC(OC(=O)Nc3ccc(Cl)cc3)C(C2)[C@H]2CCCCN21 (some centres undefined)	.	-2	3	-1	.	.	.
C=CCNc1sc(C(=O)c2cccs2)c(N)c1C#N	-1	4	11	0	-7	.	.
Cc1cc(SCC(=O)N/N=C/c2ccc(O)c(O)c2)c(C)cc1Br	2	21*	14	11	77*	.	.	HTRA1 inh conf=76*;SIAE confirm=-19
CC(C)CC1NC(=O)N(CC(=O)Nc2cc(S(=O)(=O)N3CCOCC3)ccc2Cl)C1=O (centres undefined)	-6	-5	2	1	8	.	.
Cc1ccc(S(=O)(=O)NCc2ccc3c(c2)cc(C)n3C)cc1	42*	28*	60*	2	40*	6	6	HTRA1 inh conf=11;ABHD4 confirm=1;SIAE confirm=3
CCCCC(=Nc1ccc(N)cc1)C1=C(O)C(C(=O)OC)C(C)(C)CC1=O (centres undefined)	50*	44*	72*	17	64*	14	9	HTRA1 inh conf=9;ABHD4 confirm=16;SIAE confirm=8
O=C1c2cccc3c(O)ccc(c23)C(=O)N1Cc1ccco1	41*	20*	49*	158*	44*	67*	47*	HTRA1 inh conf=38*;PRMT1 confirm=169*;ABHD4 confirm=45*;SIAE confirm=21*
CN(C)c1ccc(N/C=C/C(=O)C(C)(C)C)cc1	13	17*	26	9	59*	.	.	HTRA1 inh conf=4;SIAE confirm=-3
O=C(CSc1nc2ccccc2o1)N/N=C/c1ccc(O)c(O)c1	13	16	34*	20	37*	.	.	HTRA1 inh conf=66*;ABHD4 confirm=29
COc1cccc(NC(=O)C/C(C)=N/NC(=O)c2ccccc2Cl)c1	-7	3	-3	-2	-2	.	.
CCOc1cc(/C=N/Nc2ccc(S(=O)(=O)Nc3ccccc3C(=O)O)cc2[N+](=O)[O-])cc(Cl)c1O	2	32*	73*	1	75*	.	.	HTRA1 inh conf=68*;ABHD4 confirm=86*;SIAE confirm=16
O=C1NN=COc2ccccc21	21*	-4	-3	-1	6	-12	11
O=c1/c(=C/c2ccc(O)c([N+](=O)[O-])c2)sc2nc3ccccc3n12	2	-18	5	1	.	.	.
Clc1ccc(C2Nc3cccc4cccc(c34)N2)c(Cl)c1	-3	20*	30*	16	54*	.	.	HTRA1 inh conf=24;ABHD4 confirm=32*;SIAE confirm=6
O=C(CNC(=O)N1CC(=O)Nc2ccccc21)Nc1ccc(Cl)cc1Cl	-5	0	-3	-8	0	.	.
SMILES	TCR CD3 inh	SIAE inh	ABHD4 inh	PRMT1 inh	HTRA1 inhibitor	BSA probe FL	TCR-CD3 conf	others
Cc1cc(C)c(Nc2cc(S(=O)(=O)O)c(N)c3c2C(=O)c2ccccc2C3=O)c(C)c1	6	35*	77*	15	66*	.	.	HTRA1 inh conf=67*;ABHD4 confirm=110*;SIAE confirm=29*
CCc1nc2cccnc2n1-c1ccc(CC(=O)NCCOC)cc1	8	2	4	5	7	.	.
CN(c1ccc(Cl)cc1)c1cc2c(c3c1ccn3C)C1CCC2O1 (centres undefined)	-1	4	4	-1	.	.	.
CCCC1S/C(=N/N=C/c2ccco2)NC1=O (centres undefined)	-4	-3	3	-2	-2	.	.
CCN(CC(=O)Nc1ccc2c(c1)OCCO2)C(=O)CC(NC(C)=O)c1ccccc1 (centres undefined)	5	6	-1	0	2	.	.
COc1ccc2noc3c2c1C(=O)c1ccccc1-3	22*	18*	54*	157*	63*	44*	29*	HTRA1 inh conf=45*;ABHD4 confirm=29
Oc1ccc(/C=N/Nc2ccc(Cl)nn2)c(O)c1O	56*	23*	40*	58*	57*	-20	55*	HTRA1 inh conf=41*;ABHD4 confirm=81*;SIAE confirm=-4
Cc1cccc(CCNS(=O)(=O)c2ccc3c(c2)NC(=O)C(C)S3)c1 (centres undefined)	4	-2	-5	-5	-13	.	.
CCc1nc2ccc(C(=O)NCCCN3CCCC3=O)cn2c1N(CC)Cc1cccc(Br)c1	-3	3	5	0	.	.	.
